Compound activity: PubChem, several laboratories
Hits are enriched below; roughly 2.9% of the tested compounds scored in any of these assays.
ABHD4 inh – inhibits mouse alpha/beta hydrolase domain 4 | Q8VD66 | 0.54% of 370,000 active | inhibition, % at 8.92 µM | purified mABHD4, FP-Rh probe fluorescence polarization;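 active = inhibition exceeding the mean over every tested compound plus 3 SD, cut at about 30% in these data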
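Assay system: mABHD4 protein; medium: HEPES pH 7.0, NaCl, Pluronic buffer; dosing: 8.92 µM, single dose; schedule: 45 min + 60 min at 25 °C; signal: FP readout, ex 525 nm / em 598 nm; read-out: normalized percent inhibition of probe labeling; repeats: single replicate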
ATG4B inhibitor – blocks human ATG4B protease cleavage of LC3 substrate; ATG4B cleavage of LC3-PLA2, NBD-HPC fluorescence, 1 h; Q9Y4P1; AID 504462; 0.51% of 340,000 active; inhibition, % at 8.33 µM; in the data active = inhibition above about 40%
HTRA1 inh – blocks human HTRA1 serine peptidase. recombinant HTRA1, FP-rhodamine activity-based probe, fluorescence polarization. AID 504803. Q92743. inhibition, % at 5.96 µM. 0.5% of 340,000 active; in the data active = inhibition above about 36%
Target sequence (Q92743 whole entry, looked up): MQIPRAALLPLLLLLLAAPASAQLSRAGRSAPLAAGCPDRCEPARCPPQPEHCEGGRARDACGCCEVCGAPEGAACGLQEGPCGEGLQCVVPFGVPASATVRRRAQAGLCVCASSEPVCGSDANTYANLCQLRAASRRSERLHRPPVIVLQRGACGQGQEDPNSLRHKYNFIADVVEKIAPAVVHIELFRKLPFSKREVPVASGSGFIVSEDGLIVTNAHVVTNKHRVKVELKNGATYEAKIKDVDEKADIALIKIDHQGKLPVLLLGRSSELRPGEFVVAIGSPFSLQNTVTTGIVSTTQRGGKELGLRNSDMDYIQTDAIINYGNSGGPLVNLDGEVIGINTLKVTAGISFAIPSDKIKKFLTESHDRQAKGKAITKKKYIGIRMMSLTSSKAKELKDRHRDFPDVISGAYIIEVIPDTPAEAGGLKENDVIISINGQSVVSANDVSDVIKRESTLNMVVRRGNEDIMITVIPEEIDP
PRMT1 FP inh – blocks human protein arginine methyltransferase 1 | inhibition, % at 2.79 µM | recombinant PRMT1, activity-based probe fluorescence polarization | AID 652257 | 1.3% of 370,000 active | Q99873;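 active = inhibition above about 21% made by adding two undisclosed values, limit read from the data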
TCR-CD3 inh – human TCR-CD3 binding inhibition; TAMRA-labeled TCR probe fluorescence, biochemical; inhibition, % at 9.4 µM; 0.37% of 360,000 active; AID 651800; in the data active = inhibition above about 19%;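 also: recombinant mutant TCR 2C K166C tagged with TAMRA read by polarization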
SIAE primary – blocks human sialic acid acetylesterase. Q9HAT2. SIAE FP-Rh probe binding, fluorescence polarization. inhibition, % at 9.66 µM. 0.69% of 370,000 active;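 active = inhibition above a cutoff: mean of compounds within the control limits plus 3 SD of those, cut at about 17% in these data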
PRMT1 inh conf – PRMT1 (human) inhibition, FP confirmation; shares compounds with PRMT1 FP inh; recombinant His-PRMT1, activity-based probe fluorescence polarization; inhibition, % at 2.79 µM; 42% of 3,300 active;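 active = mean inhibition across replicates above the hit cutoff derived for the earlier primary screen, cut at about 22% in these data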
Numbers stand for hits; n = inactive; x = no result given.

SMILES | ABHD4 inh | ATG4B inhibitor | HTRA1 inh | PRMT1 FP inh | TCR-CD3 inh | SIAE primary | PRMT1 inh conf
Cc1nc2ccc(NC(=O)c3ccc(F)cc3Cl)cc2c(=O)[nH]1 | n | x | x | n | x | n | x
Cn1cccc1CC(=O)NN=Cc1cccc(F)c1 | n | x | x | n | x | n | x
CC1CCN(C(=O)c2ccccc2NS(=O)(=O)c2ccccc2)CC1 | n | n | n | n | n | n | x
COc1ccccc1NC(=O)c1cc(=O)[nH]c2ccccc12 | n | n | n | 25.2 | n | n | n
COc1ccc(C=Nn2c(-c3n[nH]c4c3CCC4)n[nH]c2=S)cc1OCc1ccccc1 | n | x | x | n | x | n | x
O=C(CN1CC[n+]2c(-c3ccccc3)csc21)c1ccc(Br)cc1 | n | n | x | 49 | n | n | 55
Cc1ccc(/C=c2\sc3n(c2=O)CN(c2cccc(Br)c2)CN=3)o1 | n | n | n | 34 | n | n | n
CN(Cc1ccc2c(c1)CCCN2C)C(=O)[C@H]1O[C@@H](n2ccc(=O)[nH]c2=O)[C@H](O)[C@@H]1O | n | x | x | 52 | n | n | n
CC[N+]1(C)CCC(O)(/C=C/c2ccccc2)C(C(=O)/C=C/c2ccccc2)C1 (configuration not stated) | n | n | n | 68 | n | n | 49
CCC(CO)Nc1cccc2c1S(=O)(=O)N(Cc1cn(Cc3cccc(C(F)(F)F)c3)nn1)Cc1ccccc1O2 (configuration not stated) | n | x | x | n | x | n | x
CC(C)c1ccc(/C=N/n2c(COc3ccccc3)n[nH]c2=S)cc1 | n | n | n | 30.9 | n | n | n
Cc1ccccc1Cn1cc(CN2[C@H](Cc3ccccc3)COc3cc(Br)ccc3S2(=O)=O)nn1 | n | x | x | n | x | n | x
C/C(=N/NC(=O)CSc1nc2ccccc2s1)c1ccncc1 | n | n | n | n | n | n | x
COc1ccc(S[C@]2(C(=O)N(C)C)CC(=O)N(C(=O)/C=C/c3ccccc3)[C@@H]2c2ccc(OC)cc2)cc1 | n | x | x | n | x | n | x
O=C(Nc1ccccc1[N+](=O)[O-])NC1CCCCN(Cc2cccc(Cl)c2)C1=O (configuration not stated) | n | x | x | n | x | n | x
CC(C)(C)c1ccc(C(=O)Nc2cc(Cl)c(Cl)cc2C(=O)O)cc1 | n | x | x | n | x | n | x
COc1cc(Cl)c(C)cc1NC(=O)CSc1sc2c(O)cc(=O)[nH]c2c1C#N | n | n | n | 35.6 | n | n | n
O=S1(=O)CC=C(CSC(=S)NC2CCS(=O)(=O)C2)C1 (configuration not stated) | n | n | n | 26.4 | n | n | 91.2
COC(=O)CSc1nc2nc(-c3cccs3)cc(C(F)(F)F)c2c(=O)[nH]1 | n | n | n | n | n | n | x
CCOc1ccc(OCC(O)CNC2CCN(Cc3ccccc3)CC2)cc1 (configuration not stated) | n | n | n | n | n | n | x
COC(=O)[C@H]1C[C@@]2(n3ccc4ccccc43)c3ccccc3N(S(=O)(=O)c3ccccc3)[C@H]2N1C(=O)CNC1CCCCC1 | n | x | x | n | x | n | x
O=C1/C(=C\c2ccco2)NC(=S)N1c1ccccc1 | n | n | n | 45 | n | n | 51
C[C@@H](CSc1ccc(Br)cc1)CN1CC[C@H](O)CCC1=O | n | n | n | n | n | n | x
CCCCCC(=O)N(O)C1CC(=O)N(c2ccccc2)C1=O (configuration not stated) | n | n | n | 84 | n | n | 85
COC(=O)[C@]12C[C@H](CC(=O)NCCCN3CCCC3=O)C(=O)N(Cc3ccc(Cl)cc3Cl)C1=C[C@H](C(C)(C)C)O[C@@H]2C | n | x | x | n | x | n | x
SMILES | ABHD4 inh | ATG4B inhibitor | HTRA1 inh | PRMT1 FP inh | TCR-CD3 inh | SIAE primary | PRMT1 inh conf
COc1ccc(C(=O)NCC23C=CC(O2)C2C(=O)N(Cc4ccccc4)C(=O)C23)cc1 (configuration not stated) | n | n | n | 54.2 | n | n | n
O=c1ccsn1Cc1ccccc1 | n | n | n | 37 | n | n | 44
CCC(CC)NC(=O)O[C@H]1CC[C@@]23CCCN2C(=O)CCC[C@H]3C1 | n | x | x | n | x | n | x
CN(C)CCCN1C(=O)c2cccc3c(Br)ccc(c23)C1=O | n | n | n | 38.1 | n | n | n
Fc1ccc(Nc2cncc(-c3ccsc3)c2)cc1Cl | n | x | x | 25 | n | n | n
CC1C(=O)N(Cc2cn(CCC3OCCCO3)nn2)CCS(=O)(=O)N1Cc1ccc(-c2ccc(F)nc2)cc1 (configuration not stated) | n | x | n | 54.7 | n | n | n
Oc1ccc2ccccc2c1C=Nn1c(-c2n[nH]c3c2CCC3)n[nH]c1=S | n | x | x | 32 | x | n | n
O=[N+]([O-])c1ccc(N=Cc2sc3ccccc3c2O)cc1 | n | n | n | 49 | n | n | n
Cc1ccc(C)c(S(=O)(=O)Nc2ccc3scnc3c2)c1 | n | n | n | 35.0 | n | n | n
O=[N+]([O-])c1cccc(N=Cc2sc3ccccc3c2O)c1 | n | x | x | 40 | n | n | 25
CCOC(=O)C1=C(C)N=c2s/c(=C/c3ccco3)c(=O)n2C1c1cccc(OC)c1 (configuration not stated) | x | n | x | x | x | x | x
O=C(N/N=C\c1ccc(Sc2ccccn2)o1)c1cccc(F)c1 | n | n | n | n | n | n | x
O=C(Nc1ccc(OC(F)F)c(Cl)c1)Nc1ccc2c(c1)OCO2 | n | n | n | n | n | n | x
Cc1cc(N2CCOc3ccccc32)nc2ccccc12 | n | x | x | n | x | n | x
CSc1nc(N2CCOCC2)c2c3c(sc2n1)CCCC3 | n | n | n | n | n | n | x
CC(=O)Nc1ccc(SCC(=O)N(CCC#N)c2ccc(C)cc2)cc1 | n | n | n | 39.1 | n | n | n
Oc1ccc(/C=N/n2cc(-c3ccccc3)[nH]c2=S)cc1 | n | n | n | 44 | n | n | 24
O=S1(=O)c2ccc(N3CC[C@H](O)C3)cc2OCCCN1C1CC1 | n | x | x | n | x | n | x
COc1ccc2c(Cl)c(C(=O)N/N=C3\CCCC(=O)C3)sc2c1 | n | n | n | 38 | n | n | n
COCCCNC(=O)c1ccc(Cn2c(=O)c3ccccc3n(Cc3ccc(C(C)C)cc3)c2=O)cc1 | n | x | x | n | x | n | x
COc1ccc(CCNC(=O)CSc2ccc(NC(C)=O)cc2)cc1OC | n | n | n | 25 | n | n | 31
CC(=O)NC(C)c1cc(F)c2cccnc2c1O (configuration not stated) | n | n | n | n | n | n | x
CC(=O)c1cc(-c2ccc3c(c2)OCO3)c(=O)n2c1CCC2 | n | x | x | n | x | n | x
Cn1cnc([N+](=O)[O-])c1S(=O)(=O)Oc1ccc(Cl)cc1 | n | n | n | 30.5 | n | n | 23.0
Cn1c(COc2ccccc2)nnc1SCC(=O)Nc1ccc(S(=O)(=O)Nc2nccs2)cc1 | n | x | x | n | x | n | x
c1coc(C2Nc3ccccc3-c3nc4ccccc4n32)c1 (configuration not stated) | n | n | n | 44.8 | n | n | n
CCN1C(=O)[C@H]2[C@H]3CN=C(SCC(=O)c4ccccc4)N3[C@@](C)(C(=O)OC)[C@H]2C1=O | n | n | n | 83 | n | n | 73
